# Target: Somatostatin receptor
# Assay: In vitro binding affinity of [111In]DTPA-[Y3]-octreotate to somatostatin receptor in the rat pancreatic tumor cell line, […]
# Outline: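 Competition binding on CA20948 rat pancreatic cell membranes with the tracer [111In]-DTPA-[Y3]-octreotate and increasing concentrations of unlabeled competitor. Incubation 90 min at room temperature, then filtration and buffer washes. Filter-bound radioactivity was gamma-counted, and IC50 came from a four-parameter curve fit. Specific activity of the radiolabeled peptide was >1400 Ci/mmol.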
row,IC50,Compound
1,285.2 nM,C[C@@H](O)[C@H](NC(=O)[C@H]1CSSC[C@H](NC(=O)[C@@H](Cc2ccccc2)NC(=O)CNC(=O)[C@H](CO)NC(=O)CNC(=S)Nc2ccc3c(c2)C(=O)OC32c3ccc(O)cc3Oc3cc(O)ccc32)C(=O)N[C@@H](Cc2ccc(O)cc2)C(=O)N[C@H](Cc2c[nH]c3ccccc23)C(=O)N[C@@H](CCCCN)C(=O)N[C@H]([C@@H](C)O)C(=O)N1)C(=O)O
2,> 1000 nM,C[C@@H](O)[C@H](NC(=O)[C@H]1CSSC[C@H](NC(=O)[C@@H](Cc2ccccc2)NC(=O)CC/N=C(\S)Nc2ccc3c(c2)C(=O)OC32c3ccc(O)cc3Oc3cc(O)ccc32)C(=O)N[C@@H](Cc2ccc(O)cc2)C(=O)N[C@H](Cc2c[nH]c3ccccc23)C(=O)N[C@@H](CCCCN)C(=O)N[C@H]([C@@H](C)O)C(=O)N1)C(=O)O
3,1.9 nM,C[C@@H](O)[C@H](NC(=O)[C@H]1CSSC[C@H](NC(=O)[C@@H](Cc2ccccc2)NC(=O)CN(CCN(CCN(CC(=O)O)CC(=O)O)CC(=O)O)CC(=O)O)C(=O)N[C@@H](Cc2ccc(O)cc2)C(=O)N[C@H](Cc2c[nH]c3ccccc23)C(=O)N[C@@H](CCCCN)C(=O)N[C@H]([C@@H](C)O)C(=O)N1)C(=O)O
4,187.8 nM,C[C@@H](O)[C@H](NC(=O)[C@H]1CSSC[C@H](NC(=O)[C@@H](Cc2ccccc2)NC(=O)C(N)CCCC/N=C(\S)Nc2ccc3c(c2)C(=O)OC32c3ccc(O)cc3Oc3cc(O)ccc32)C(=O)N[C@@H](Cc2ccc(O)cc2)C(=O)N[C@H](Cc2c[nH]c3ccccc23)C(=O)N[C@@H](CCCCN)C(=O)N[C@H]([C@@H](C)O)C(=O)N1)C(=O)O (stereo not given in full)
5,10.3 nM,C[C@@H](O)[C@H](NC(=O)[C@H]1CSSC[C@H](NC(=O)[C@@H](Cc2ccccc2)NC(=O)C(CCCC/N=C(/S)Nc2ccc3c(c2)C(=O)OC32c3ccc(O)cc3Oc3cc(O)ccc32)NC(=O)CN2CCN(CC(=O)O)CCN(CC(=O)O)CCN(CC(=O)O)CC2)C(=O)N[C@@H](Cc2ccc(O)cc2)C(=O)N[C@H](Cc2c[nH]c3ccccc23)C(=O)N[C@@H](CCCCN)C(=O)N[C@H]([C@@H](C)O)C(=O)N1)C(=O)O (stereo not given in full)

# Source: ChEMBL document CHEMBL1136045, “Synthesis, in vitro receptor binding, and in vivo evaluation of fluorescein and carbocyanine peptide-based optical contrast agents” (J Med Chem, 2002)
